ChEMBL document CHEMBL4266032, “Methylated Polycyclic Polyprenylated Acylphloroglucinol Derivatives from Hypericum ascyron” (2018)

Tested on: SK-N-SH
Test: Neuroprotective activity against glutamate-induced toxicity in human SK-N-SH cells assessed as cell viability at 10 uM pretreated for 4 hrs followed by glutamate challenge measured after 4 hrs by MTT assay (reference value: 67.7 +/- 1.1%)
Assay type: functional
Conditions: read-out: Activity

| SMILES | viability at 10 µM |
| --- | --- |
| CC(C)=CCC[C@]1(C)[C@@H](CC=C(C)C)C[C@]2(C)C(=O)C3=C(O[C@H](C(C)(C)O)[C@H]3O)[C@@]1(C(=O)c1ccccc1)C2=O | 78.2% |
| CC(C)=CCC[C@]1(C)[C@@H](CC=C(C)C)C[C@]2(C)C(=O)C3=C(O[C@H](C(C)(C)O)[C@@H]3O)[C@@]1(C(=O)c1ccccc1)C2=O | 72.2% |
| CC(C)=CCC[C@]1(C)[C@@H](CC=C(C)C)C[C@@]2(C)C(=O)[C@]1(C(=O)c1ccccc1)C(=O)C1=C2O[C@@H](C(C)(C)O)C1 | 82.9% |
| CC(C)=CCC[C@]1(C)[C@@H](CC=C(C)C)C[C@]2(C)C(=O)C3=C(O[C@@H](C(C)(C)O)C3)[C@@]1(C(=O)c1ccccc1)C2=O | 71.8% |
| Oc1ccc(/C=C/c2cc(O)cc(O)c2)cc1 [RESVERATROL] | 82.5% |

Tested on: HepG2
Test: Hepatoprotective activity in human HepG2 cells assessed as inhibition of paracetamol-induced reduction in cell viability at 10 uM pretreated for 1 hr followed by paracetamol addition after 24 hrs by MTT assay relative to control
Assay type: functional
Conditions: not given
Outline: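 HepG2 cells injured with paracetamol; test agents at 10 μM; viability read by MTT and given as % of normal, with protection expressed as % inhibition relative to the paracetamol-only control. Bicyclol at 10 μM served as positive control. Means ± SD, n = 3 (n = 6 for normal and control groups).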

| SMILES | inhibition at 10 µM |
| --- | --- |
| CC(C)=CCC[C@]1(C)[C@@H](CC=C(C)C)C[C@]2(C)C(=O)C3=C(O[C@H](C(C)(C)O)[C@H]3O)[C@@]1(C(=O)c1ccccc1)C2=O | 68.1% |
| CC(C)=CCC[C@]1(C)[C@@H](CC=C(C)C)C[C@]2(C)C(=O)C3=C(O[C@@H](C(C)(C)O)[C@H]3O)[C@@]1(C(=O)c1ccccc1)C2=O | 71.4% |
| CC(C)=CC[C@H]1C[C@]2(C)C(=O)C(C(=O)c3ccccc3)=C3O[C@H](C(C)(C)O)CC[C@@]1(C)[C@]3(CC=C(C)C)C2=O | 42.9% |
| CC(C)=CCC[C@]1(C)[C@@H](CC=C(C)C)C[C@@]2(C)C(=O)[C@]1(C(=O)c1ccccc1)C(=O)C1=C2O[C@H](C(C)(C)O)[C@@H]1O | 30.8% |
| CC(C)=CCC1=C2O[C@H](C(C)(C)O)CC[C@]3(C)[C@@H](CC=C(C)C)C[C@](C)(C1=O)C(=O)[C@]23C(=O)c1ccccc1 | 37.2% |
| COC(=O)c1cc(OC)c2c(c1-c1c(CO)cc(OC)c3c1OCO3)OCO2 [BICYCLOL] | 52.6% |
